Source: article PMC3940870 (Nature, 2013)

What was measured:
[1] = test system: P. berghei sporozoites expressing luciferase; conditions: 2.5 mg/kg; stated as known, no reference given; cited from earlier work
[2] = test system: P. falciparum schizonts (Dd2), reinvasion of RBCs; test: Physical disruption/merozoite release assay; format: cell-based, Plasmodium falciparum; conditions: ~5×IC50 imidazopyrazine or 1 μM E-64
[3] = test system: P. falciparum NF54 gametocytes; test: Gametocyte viability assay; format: cell-based; conditions: Plasmodium falciparum, NF54, 72 h, read-out: IC50, gametocyte viability
In short: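 NF54 stage III–V gametocytes came from cultures cleared of asexual parasites with 50 mM N-acetyl-D-glucosamine for 3 days, then purified on a discontinuous Percoll gradient. Viability was read by a modified pLDH assay with resazurin substrate after 72-hr exposure. The 9-point series (0.1 nM–1 μM, 0.5 log10 steps) ran in quadruplicate over 2 plates and 2 parasite batches. Controls were 1 μM DHA (MIN) and vehicle (MAX). IC50 came from four-parameter nonlinear regression.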

In the case of `O=C1C(O)=C([C@H]2CC[C@H](c3ccc(Cl)cc3)CC2)C(=O)c2ccccc21` [ATQ, atovaquone], the causal prophylactic protection [1] is listed as 100%.
For `CC(C)C[C@H](NC(=O)[C@H]1O[C@@H]1C(=O)O)C(=O)NCCCCN=C(N)N` [E-64], the “reinvasion parasitemia after mechanical rupture of treated schizonts” value [2] was 2–3%.
In the case of `C[C@H]1[C@@H](O)O[C@@H]2O[C@@]3(C)CC[C@H]4[C@H](C)CC[C@@H]1[C@@]24OO3` [DHA, dihydroartemisinin], the IC50 [3] is reported as 15.8 nM.
